From ChEMBL document CHEMBL4261499, “Chiral disubstituted piperidinyl ureas: a class of dual diacylglycerol lipase-α and ABHD6 inhibitors” (Medchemcomm, 2017) come the findings set out here.

The term pIC50 denotes −log10 of the IC50, conventionally taken in molar units.

pIC50: −log10 of the molar value. Calls of active or inactive are those of the source. No cut-off for these calls is given here.

1-acylglycerol-3-phosphate O-acyltransferase ABHD5 (Mus musculus), sequence (Q9DBL9 whole entry, looked up): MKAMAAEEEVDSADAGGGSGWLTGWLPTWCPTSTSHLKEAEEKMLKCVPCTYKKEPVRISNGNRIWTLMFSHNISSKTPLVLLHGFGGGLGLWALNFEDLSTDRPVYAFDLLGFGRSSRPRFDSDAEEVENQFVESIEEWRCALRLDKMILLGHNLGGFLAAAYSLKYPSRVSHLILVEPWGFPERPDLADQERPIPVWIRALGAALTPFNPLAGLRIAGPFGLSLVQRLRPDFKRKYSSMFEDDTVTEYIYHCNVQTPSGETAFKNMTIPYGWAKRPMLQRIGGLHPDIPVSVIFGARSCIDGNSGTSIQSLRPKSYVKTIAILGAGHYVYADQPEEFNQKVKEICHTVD

The species entered for one assay is Mus musculus. Kind of assay: Inhibition of FP-TAMRA labelling of FAAH in mouse brain homogenates at 10 uM pretreated for 30 mins followed by FP-TAMRA addition and measured after 20 mins by activity based protein profiling assay. It is filed as tissue-based. The gist of the method: (§1)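 Mouse brain membrane proteome (2 mg mL-1) preincubated 30 min at r.t. with inhibitor (10 μM) or DMSO vehicle, then labelled with TAMRA-FP, 500 nM final, 20 min at r.t. Reaction quenched with Laemmli sample buffer. Readout by gel-based competitive ABPP with Coomassie staining as loading control.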
Consider `O=C(N1CCC=C[C@@H]1COCc1ccccc1)n1cc(-c2ccc([N+](=O)[O-])cc2)nn1`, for which the inhibition result was “Active”.

Consider `O=C(N1C[C@@H](O)C=C[C@@H]1COCc1ccccc1)n1cc(-c2ccc(-c3ccccc3)cc2)nn1`, for which the inhibition result is “Active”.

Take `O=C(N1CCC=C[C@@H]1COCc1ccccc1)n1cc(-c2ccccc2)nn1`: the inhibition result is “Active”.

Another assay has as its target 1-acylglycerol-3-phosphate O-acyltransferase ABHD5 (Mus musculus) (UniProt Q9DBL9). The experiment in a line: Inhibition of MB064 labelling of ABHD5 in mouse brain homogenates at 10 uM pretreated for 30 mins followed by MB064 addition and measured after 20 mins by activity based protein profiling assay. The format is tissue-based. In short, it runs like this: (§2)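 Mouse brain membrane proteome preincubated 30 min with inhibitor (10 μM), then labelled with MB064 probe (0.25 μM, 20 min). Readout by gel-based competitive ABPP. Band intensities corrected for protein loading per lane from Coomassie staining. Means ± SEM, n = 3.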
With `O=C(N1CCC=C[C@@H]1COCc1ccccc1)n1cc(-c2ccc([N+](=O)[O-])cc2)nn1`, the inhibition entry is “Active”.

In the case of `O=C(N1C[C@@H](O)C=C[C@@H]1COCc1ccccc1)n1cc(-c2ccc(-c3ccccc3)cc2)nn1`, the inhibition result was “Active”.

Take `O=C(N1CCC=C[C@@H]1COCc1ccccc1)n1cc(-c2ccccc2)nn1`: the inhibition entry was “Active”.

For another assay, the species on record is Mus musculus. The experiment in a line: Inhibition of MB064 labelling of ABHD16A in mouse brain homogenates at 10 uM pretreated for 30 mins followed by MB064 addition and measured after 20 mins by activity based protein profiling assay. It is filed as tissue-based. In short, it runs like this:
as §2
For the molecule `O=C(N1CCC=C[C@@H]1COCc1ccccc1)n1cc(-c2ccc([N+](=O)[O-])cc2)nn1`, the inhibition result is “Active”.

Regarding `O=C(N1C[C@@H](O)C=C[C@@H]1COCc1ccccc1)n1cc(-c2ccc(-c3ccccc3)cc2)nn1`, the inhibition entry is “Active”.

For `O=C(N1CCC=C[C@@H]1COCc1ccccc1)n1cc(-c2ccccc2)nn1`, the inhibition result was “Active”.

Another assay is filed under the species Mus musculus. The experiment in a line: Inhibition of FP-TAMRA labelling of KIAA1363 in mouse brain homogenates at 10 uM pretreated for 30 mins followed by FP-TAMRA addition and measured after 20 mins by activity based protein profiling assay. The format is tissue-based. The gist of the method: as §1
With `O=C(N1CCC=C[C@@H]1COCc1ccccc1)n1cc(-c2ccc([N+](=O)[O-])cc2)nn1`, the inhibition entry is “Active”.

As for `O=C(N1C[C@@H](O)C=C[C@@H]1COCc1ccccc1)n1cc(-c2ccc(-c3ccccc3)cc2)nn1`, the inhibition result is “Active”.

For `O=C(N1CCC=C[C@@H]1COCc1ccccc1)n1cc(-c2ccccc2)nn1`, the inhibition entry was “Active”.

The target of another assay is T1, Diacylglycerol lipase-alpha (Homo sapiens, UniProt Q9Y4D2).
T1 sequence (Q9Y4D2 whole entry): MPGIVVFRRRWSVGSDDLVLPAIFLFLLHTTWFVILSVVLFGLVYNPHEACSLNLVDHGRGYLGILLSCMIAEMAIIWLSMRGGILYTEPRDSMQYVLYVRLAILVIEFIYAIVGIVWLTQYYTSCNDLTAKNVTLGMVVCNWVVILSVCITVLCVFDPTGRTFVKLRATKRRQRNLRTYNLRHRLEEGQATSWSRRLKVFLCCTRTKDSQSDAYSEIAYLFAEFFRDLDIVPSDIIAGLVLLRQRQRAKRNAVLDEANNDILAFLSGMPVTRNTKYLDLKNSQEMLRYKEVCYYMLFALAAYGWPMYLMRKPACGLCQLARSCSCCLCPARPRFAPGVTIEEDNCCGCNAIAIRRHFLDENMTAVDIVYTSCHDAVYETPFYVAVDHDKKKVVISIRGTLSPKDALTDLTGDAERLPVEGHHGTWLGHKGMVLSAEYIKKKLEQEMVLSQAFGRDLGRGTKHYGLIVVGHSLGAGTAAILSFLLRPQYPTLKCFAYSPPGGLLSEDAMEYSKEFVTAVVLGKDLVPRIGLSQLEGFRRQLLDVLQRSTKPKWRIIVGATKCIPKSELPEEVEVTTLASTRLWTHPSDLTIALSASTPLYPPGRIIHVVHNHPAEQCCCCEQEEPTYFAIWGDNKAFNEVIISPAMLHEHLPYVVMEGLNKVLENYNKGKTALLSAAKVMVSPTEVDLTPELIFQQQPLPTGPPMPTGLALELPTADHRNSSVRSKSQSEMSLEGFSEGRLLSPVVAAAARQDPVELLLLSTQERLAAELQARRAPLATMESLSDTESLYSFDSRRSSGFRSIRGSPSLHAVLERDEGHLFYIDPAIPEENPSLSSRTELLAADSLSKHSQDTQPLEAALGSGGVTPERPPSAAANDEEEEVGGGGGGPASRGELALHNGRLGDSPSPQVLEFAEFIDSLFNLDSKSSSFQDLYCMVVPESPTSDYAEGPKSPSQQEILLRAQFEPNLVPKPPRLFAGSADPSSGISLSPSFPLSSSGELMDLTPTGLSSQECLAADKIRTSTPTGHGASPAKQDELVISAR
Kind of assay: Inhibition of recombinant human DAGLalpha expressed in HEK293 cells using PNP-butyrate as substrate pretreated for 20 to 30 mins followed by substrate addition measured every 60 secs for 20 mins by colorimetric method. It is filed as cell-based. In short, it runs like this: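 Membrane fraction from HEK293T cells transiently transfected with human DAGLα (PEI transfection, harvested at 72 h). Membranes used at 0.05 μg μL-1 final protein in 50 mM HEPES pH 7.2. Colorimetric readout of para-nitrophenylbutyrate hydrolysis. pIC50 ± SEM.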
In the case of `O=C(N1CCC=C[C@@H]1COCc1ccccc1)n1cc(-c2ccc(Oc3ccccc3)cc2)nn1`, the pIC50 was 7.60.

For the molecule `O=C(N1CCC=C[C@@H]1COCc1ccccc1)n1cc(-c2ccc(-c3ccccc3)cc2)nn1`, the pIC50 was 7.60.

Take `O=C(N1CCC=C[C@@H]1COCc1ccccc1)n1cc(-c2ccc([N+](=O)[O-])cc2)nn1`: the pIC50 is 7.80.

As to `O=C(N1CCC=C[C@@H]1COCc1ccccc1)n1cc(-c2ccc(Br)cc2)nn1`, the pIC50 was 7.80.

For `O=C(N1C[C@@H](O)C=C[C@@H]1COCc1ccccc1)n1cc(-c2ccc(-c3ccccc3)cc2)nn1`, the pIC50 was 7.50.

On to `O=C(N1CCCC[C@@H]1COCc1ccccc1)n1cc(-c2ccc(-c3ccccc3)cc2)nn1`, for which the pIC50 is 7.10.

For `O=C(N1CCC=C[C@@H]1COCc1ccccc1)n1cc(-c2ccccc2)nn1`, the pIC50 is 6.80.

Another assay addresses T2, Epoxide hydrolase 4 (Mus musculus) (UniProt Q6IE26).
T2 sequence (whole entry): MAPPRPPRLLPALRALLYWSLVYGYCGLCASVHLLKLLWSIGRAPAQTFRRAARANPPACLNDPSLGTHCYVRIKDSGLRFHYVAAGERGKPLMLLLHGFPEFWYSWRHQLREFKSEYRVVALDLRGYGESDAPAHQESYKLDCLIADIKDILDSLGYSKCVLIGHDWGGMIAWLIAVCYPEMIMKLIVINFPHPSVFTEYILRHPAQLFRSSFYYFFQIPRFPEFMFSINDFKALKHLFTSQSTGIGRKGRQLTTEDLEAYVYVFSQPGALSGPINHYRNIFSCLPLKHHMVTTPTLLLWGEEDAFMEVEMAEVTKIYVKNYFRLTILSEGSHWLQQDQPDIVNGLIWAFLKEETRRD
The experiment in a line: Inhibition of MB064 labelling of ABHD7 in mouse brain homogenates at 10 uM pretreated for 30 mins followed by MB064 addition and measured after 20 mins by activity based protein profiling assay. It is filed as tissue-based. In short, it runs like this: as §2
For the molecule `O=C(N1CCC=C[C@@H]1COCc1ccccc1)n1cc(-c2ccc([N+](=O)[O-])cc2)nn1`, the inhibition entry was “Active”.

For the molecule `O=C(N1C[C@@H](O)C=C[C@@H]1COCc1ccccc1)n1cc(-c2ccc(-c3ccccc3)cc2)nn1`, the inhibition entry is “Active”.

Turning to `O=C(N1CCC=C[C@@H]1COCc1ccccc1)n1cc(-c2ccccc2)nn1`, the inhibition result is “Active”.

The target of a further assay is T3, Monoglyceride lipase (Mus musculus) (UniProt O35678).
T3 sequence (whole entry): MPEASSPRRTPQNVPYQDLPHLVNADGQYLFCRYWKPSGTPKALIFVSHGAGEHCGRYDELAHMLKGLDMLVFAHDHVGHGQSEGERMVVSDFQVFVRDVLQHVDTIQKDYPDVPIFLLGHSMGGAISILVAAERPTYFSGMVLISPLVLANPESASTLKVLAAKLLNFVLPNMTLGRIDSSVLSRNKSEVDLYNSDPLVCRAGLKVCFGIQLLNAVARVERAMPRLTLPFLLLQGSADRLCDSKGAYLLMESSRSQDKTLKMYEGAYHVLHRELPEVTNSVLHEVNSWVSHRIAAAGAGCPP
The experiment in a line: Inhibition of FP-TAMRA labelling of MAGL in mouse brain homogenates at 10 uM pretreated for 30 mins followed by FP-TAMRA addition and measured after 20 mins by activity based protein profiling assay. The format is tissue-based. In short, it runs like this:
as §1
As to `O=C(N1CCC=C[C@@H]1COCc1ccccc1)n1cc(-c2ccc([N+](=O)[O-])cc2)nn1`, the inhibition result is “Active”.

Regarding `O=C(N1C[C@@H](O)C=C[C@@H]1COCc1ccccc1)n1cc(-c2ccc(-c3ccccc3)cc2)nn1`, the inhibition entry is “Active”.

Regarding `O=C(N1CCC=C[C@@H]1COCc1ccccc1)n1cc(-c2ccccc2)nn1`, the inhibition entry is “Active”.
